One series concerns efflux transporters. Description: In-house data on efflux transporter substrate status. The format is in vitro ADME.
Another series can be described thus: Population PK model. The format is in vivo, human. An outline of the steps: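 Pooled Part I and II plasma concentrations (5–65 mg single doses; 10–40 mg once daily) were fitted with a three-compartment model. It had first-order absorption with lag, a dose-dependent bioavailability power model (relative bioavailability at 5 mg fixed to 1), and volumes per kg bodyweight. Slow peripheral volume and bioavailability were allowed to change between first dose and steady state. Interindividual variability was on Vc, CL, Frel, ka and Alag, with additive log-scale error. Estimates carry 90% CI, with visual predictive checks from 1,000 simulations.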

Series [1] deals with activation of NSPs (NE, Pr3, and CatG) in human primary bone marrow-derived CD34+ neutrophil progenitor cells. The following applies: cited from earlier work.
Series [2] is described as follows: In-house data on metabolic clearance routes and plasma protein binding. The format is in vitro ADME.
Series [3] in a line: Safety and tolerability in healthy subjects. The format is in vivo, human.
Series [4] relates to whole blood neutrophil elastase (NE) activity. Description: Whole blood NE activity. The format is in vivo, human. In outline: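 Part II only: healthy males on 10, 25 or 40 mg once daily for 21 or 28 days, or placebo (pooled). Whole-blood NE activity was expressed as percent change from each subject's baseline, […]. The 25 and 40 mg cohorts had follow-up visits up to 1 month after leaving the unit. ANC-normalized activity was fitted with a transit-compartment maturation model in which plasma concentration inhibits entry into the first compartment via a sigmoid Hill function. Blood neutrophil half-life was fixed from literature and maximal inhibition was fixed at complete.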

The nature of series [5]: AZD7986 plasma pharmacokinetics. The format is in vivo, human. An outline of the steps:
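Healthy male subjects received oral AZD-class test compound. In Part I, single doses of 5–65 mg were given to cohorts of nine, three of them on placebo, with plasma sampled up to 96 h. In Part II, 10, 25 or 40 mg were given once daily for 21 or 28 days, with sampling up to 24 h after the first dose and 96 h after the last. Steady state was checked from predose levels on Days 18–20 and 21/28. Parameters came from noncompartmental analysis.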

In a further series the test system is DPP1. The conditions noted are these: once daily, 21 days of dosing; cited from earlier work.
For series [6] the following is noted: cited from earlier work.
The next series deals with NSP activity. The following applies: 21 days of dosing; cited from earlier work.
Setting [7] is: between first dose and steady state.

Entries after “also recorded” stand apart in the source; their conditions may differ. Where two headings read alike, the source gives them in different places.

The source of these data is paper PMC6282495 (Clinical Pharmacology and Therapeutics, 2018).

For `Cn1c(=O)oc2ccc(-c3ccc(C[C@@H](C#N)NC(=O)[C@@H]4CNCCCO4)cc3)cc21` [AZD7986], the “Substrate for efflux transporters” value with efflux transporters is reported as “may be a substrate for efflux transporters”. Besides, the “Increase in oral bioavailability” value in the series “Population PK model” (between 5 and 65 mg, power model) is recorded as around 2 fold. Further, in “Population PK model” (setting [7]), the “Fsteadystate_change, percent change in bioavailability” value is reported as 24.3% and the “Vp,slow,steadystate_change, percent change in volume of slowly equilibrating tissue compartment” value stood at 34%. Also, in the series “Population PK model” (population PK model estimate), the “Alag, absorption lag time” value is on record as 0.159 h; the “CL, apparent clearance from central compartment” value is 12.0 L/h; the “IIV Alag, interindividual variability in Alag” value is 21.3%; the “IIV CL, interindividual variability in CL” value was 22.2%. In addition, in “Population PK model” (population PK model estimate), the “IIV Frel, interindividual variability in Frel” value is listed as 18.2%; the “IIV Vc, interindividual variability in Vcentral” value is 53.6%; the “IIV ka, interindividual variability in ka” value is 28.8%; the “Qfast, apparent intercompartmental clearance between plasma and rapidly equilibrating tissues” value is 122 L/h. In addition, in the series “Population PK model” (population PK model estimate), the “Qslow, apparent intercompartmental clearance between plasma and slowly equilibrating tissues” value is given as 14.7 L/h; the “Vc, apparent volume per kg bodyweight of central plasma compartment” value is given as 0.368 L/kg; the “Vp,fast, apparent volume per kg bodyweight of rapidly equilibrating tissue compartment” value was 2.45 L/kg; the “ka, absorption rate constant” value was 0.809 h⁻¹. In addition, in the series “Population PK model” (relative to 5 mg single dose), the “Fslope, slope parameter for bioavailability vs. dose power model” value came to 0.228. In the series “Population PK model” (single dose, population PK model estimate), the “Vp,slow, apparent volume per kg bodyweight of slowly equilibrating tissue compartment” value is given as 1.97 L/kg. Further, in [1] (NE, Pr3 and CatG), the Hill coefficient is reported as around 0.65. Besides, in series [1] (concentration-dependent), the “Extent of inhibition of activation of all three NSPs” value is “completely inhibit”. The IC50 in series [1] (read-out: IC50 for inhibition of NSP activation, NE, Pr3 and CatG) was 60 to 200 nM. The “Saturable metabolic clearance routes or plasma protein binding” value in series [2] is recorded as “does not indicate”. The “Discontinuation of treatment due to skin AE of lichenoid drug eruption” value in series [3] (25 mg, Day 13) is reported as “One subject”. For the same molecule, the “Skin findings of special interest seen in the highest dose group” value in series [3] (Part II, 40 mg, number of subjects) is recorded as “four”. The “Skin findings of special interest seen in subjects treated with AZD7986” value in [3] (Part II, number of subjects) is “five of the six”. In addition, the “Effect on the number of neutrophils in blood” value in [3] (Part II, repeated dosing) is recorded as “no clinically significant effect”. Moreover, in series [3] (Parts I and II), the “Clinical laboratory results, 12-lead ECGs, telemetry results” value is “No trends were observed”; the Infection risk entry is given as “no signal of increased infection risk”; the Serious adverse events entry is given as “No serious adverse events”. Moreover, the “Mild gingival bleeding, AZD7986 versus placebo” value in series [3] (gingival probing) is on record as “no difference”. Besides, the Overall tolerability result in series [3] (single doses 5-65 mg, once daily 10-40 mg for 21 or 28 days) was “well tolerated”. In addition, the “Observed reduction of whole blood NE activity, on average” value in series [4] (40 mg dose group, 28 days once daily) is listed as “more than 50%”. Besides, the “Recovery of NE activity after cessation of dosing” value in [4] (25 and 40 mg cohorts, follow-up visits) is on record as “recovers once treatment is stopped”. Moreover, the “IIV IC50, interindividual variability in IC50” value in series [4] (PK-PD model) is listed as 33.3%. For the same molecule, in [4] (PK-PD model, Imax fixed to 1 (100%)), the “nH, Hill coefficient” value is given as 0.697. For the same molecule, the “Average time to steady state of whole blood NE activity after initiation of dosing” value in series [4] (implied by estimated MTT, N and PK) is listed as “about 25 days”. Moreover, the “Start of response in whole blood NE activity after treatment initiation” value in series [4] (three active doses compared to placebo) is around 12 days. In [5] (male, human, plasma, po, Terminal half-life, after a single oral dose), this molecule returned a half-life of 20 to 26 h. For the same molecule, in series [5] (oral dosing, healthy subjects), the “Time of maximum plasma levels (Cmax) after dosing” value was 0.5 to 1.5 h.

For `CC[C@@H](/C=C/C(=O)N1CCc2ccccc21)NC(=O)C1(N)CCOCC1` [GSK2793660], the “DPP1 inhibition in whole blood” value in the series with DPP1 is given as “sustained inhibition; also recorded: sustained, near‐complete”. The half-life in [6] (administered once daily) is 1.5 h. In series [6], the “Cases of skin desquamation” value is on record as “seven”; the “Downstream effect reported on skin” value was “epidermal desquamation on palmar and plantar surfaces”. Moreover, the “Effect on NSP activity” value in the series with NSP activity is given as “no clear effect”.

By Hill coefficient is commonly meant a measure of the steepness of the concentration-response curve. Usually IC50 stands for the midpoint of a concentration-inhibition curve. What is called half-life is the time in which the quantity being followed falls by half.
